# A selection: hits, their analogues and other compounds. The true share with any hit is near 5.3%.
# Beta cell apopt: inhibitors of cytokine-induced beta cell apoptosis, primary screen, luminescence; INS-1E cytokine-induced death, ATP luminescence, 48 h; percent of positive-control rescue, neutral wells zero; protection from apoptosis, % (concentration not given with the values); actives 0.8% (n = 300,000); AID 435005, 2010;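 active means Every replicate reaches about 75%, or at least half do and their mean reaches it too, limit read from the data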;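 further: 0% = cytokine-treated negative control wells and 100% = positive control rescue; higher means more ATP so stronger rescue from cytokine killing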
# T cruzi repl: inhibitors of intracellular T. cruzi growth, primary screen, luminescence, NIH3T3 host cells; T. cruzi beta-gal in NIH3T3, 90 h; inhibition, % (no concentration beside the values); actives 1.4% (n = 300,000); AID 1885, 2009;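 active means mean inhibition across valid replicates above about 55%, limit read from the data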;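 further: signal also drops with host cell toxicity which is not excluded here; 0% = plate median of DMSO wells and 100% = zero luminescence signal; higher percent means less beta-gal luminescence so fewer parasites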
#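 assay system = mouse NIH/3T3 fibroblasts infected with β-gal-expressing T. cruzi Tulahuen C4 | input = 5,000 NIH/3T3 host cells per well | buffer or medium = DMEM plus 2% FBS | timing = 3 h host attachment, then at least 90 h co-culture | measured by = GalScreen luminescence, 60 min | evaluation = luminescence reflecting intracellular parasite burden, expressed as percent inhibition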
# NALP3 yeast inh: NALP3 inflammasome inhibitors in reconstituted yeast, primary screen, luminescence, uHTS; Yeast reconstituted NLRP3/ASC/caspase-1, beta-gal luminescence, 24 h; inhibition, % at 10 µM; actives 0.39% (n = 330,000);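 active means inhibition of 50% or more; inactive means inhibition below 50%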;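 further: plate controls were induced DMSO wells for no effect and uninduced yeast grown without galactose for full effect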
# Calb FLC: C. albicans growth inhibition with fluconazole, primary screen, CaCi-2 strain, Alamar Blue fluorescence; C. albicans CaCi-2 (fluconazole-resistant clinical isolate) + fluconazole, 48 h; growth inhibition, % (test concentration not listed); actives 0.57% (n = 300,000); AID 1979, 2009;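 active means growth inhibition above about 58% in most replicates, limit read from the data, passing the limit was not always enough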;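 further: all wells also contain fluconazole at 8 µg/ml as a sub-toxic cotreatment; 0% = median of DMSO wells and 100% = median of geldanamycin control wells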
# CSC inhib: cancer stem cell viability inhibitors, primary screen, luminescence; cancer stem cell-like cells viability; inhibition, % at 7.5 µM; actives 1.1% (n = 300,000); AID 2717, 2010; in the data active means inhibition above about 75%; tested in HMLE shEcad cells
# Mdm2-MdmX inh: inhibitors of human Mdm2-MdmX association, primary screen, cell-based, luminescence, split luciferase, SaOS-2, uHTS; Protein Mdm4 (Homo sapiens) + E3 ubiquitin-protein ligase Mdm2 (Homo sapiens), …; SaOS-2 split-luciferase Mdm2/MdmX complementation; inhibition, % at 8 µM; actives 3% (n = 330,000);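 active means inhibition of at least 50% at 8 µM in the primary screen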
# Target sequence (O15151 whole entry, looked up): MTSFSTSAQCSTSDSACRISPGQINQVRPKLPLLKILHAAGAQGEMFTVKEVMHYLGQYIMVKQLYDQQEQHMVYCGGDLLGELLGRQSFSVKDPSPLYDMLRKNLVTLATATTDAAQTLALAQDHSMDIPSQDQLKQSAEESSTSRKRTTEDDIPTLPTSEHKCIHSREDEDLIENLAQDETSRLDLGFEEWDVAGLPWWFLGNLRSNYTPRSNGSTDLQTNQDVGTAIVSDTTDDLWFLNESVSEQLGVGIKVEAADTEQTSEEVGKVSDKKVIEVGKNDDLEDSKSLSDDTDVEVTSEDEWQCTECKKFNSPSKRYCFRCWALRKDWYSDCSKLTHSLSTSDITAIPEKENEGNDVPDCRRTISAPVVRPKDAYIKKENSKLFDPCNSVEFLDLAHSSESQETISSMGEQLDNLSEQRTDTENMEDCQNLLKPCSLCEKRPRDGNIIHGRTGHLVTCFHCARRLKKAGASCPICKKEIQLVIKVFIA
# Target sequence (Q00987 whole entry, looked up): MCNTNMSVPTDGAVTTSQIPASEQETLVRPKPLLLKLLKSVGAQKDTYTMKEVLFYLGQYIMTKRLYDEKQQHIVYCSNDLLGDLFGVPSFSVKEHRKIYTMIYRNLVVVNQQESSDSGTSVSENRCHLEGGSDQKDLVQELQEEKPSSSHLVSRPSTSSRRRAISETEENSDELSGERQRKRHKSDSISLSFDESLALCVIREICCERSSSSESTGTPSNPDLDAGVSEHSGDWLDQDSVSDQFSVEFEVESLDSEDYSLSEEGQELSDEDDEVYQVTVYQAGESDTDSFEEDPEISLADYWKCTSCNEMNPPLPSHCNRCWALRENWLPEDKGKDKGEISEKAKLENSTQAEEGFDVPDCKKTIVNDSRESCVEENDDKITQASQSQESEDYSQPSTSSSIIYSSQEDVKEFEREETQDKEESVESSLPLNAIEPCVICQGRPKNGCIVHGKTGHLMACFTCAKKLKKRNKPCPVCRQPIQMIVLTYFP
# NALP3 yeast conf: NALP3 inhibitors retested in yeast, confirmation, luminescence, single concentration; shares compounds with NALP3 yeast inh; yeast expressing human NALP3; inhibition, % at 10 µM; actives 81% (n = 1,300); in the data active means inhibition above about 48%
# Casp1 ASC ctr: CASP1-PYCARD signaling inhibition in yeast, confirmatory test, counterassay for NLRP3 inhibitor program, one-dose; shares compounds with NALP3 yeast inh; AID 488784, 2010; actives 66% (n = 1,000); yeast expressing Caspase-1-ASC, luminescence counter screen; inhibition, % at 10 µM
# NALP3 yeast rt: NALP3 inhibitors in yeast, repeat test, confirmation, luminescence, single concentration, retest; AID 488794, 2010; yeast expressing human NALP3, luminescence read-out; actives 53% (n = 1,000); inhibition, % at 10 µM; shares compounds with NALP3 yeast inh
# The depositor's hits bear a star; ? = inconclusive; nt = no result given. Unless noted, no stated cut-off is given here; in the data, active means inhibition above about 50%; inactive means the rest.
SMILES,Beta cell apopt,T cruzi repl,NALP3 yeast inh,Calb FLC,CSC inhib,Mdm2-MdmX inh,NALP3 yeast conf,Casp1 ASC ctr,NALP3 yeast rt
O=Cc1cn(-c2ccccc2)nc1-c1ccccc1,nt,-4,60*,5,4,17,72*,60*,53*
CCc1noc(C)c1C(=O)Nc1nc2c(F)cc(F)cc2s1,12,nt,72*,nt,-1,-19,76*,79*,67*
N#Cc1nc(COc2ccc(F)cc2)oc1N1CCCC1,1,13,68*,0,10,1,40,65*,54*
Cc1ccc(S(=O)(=O)c2nc(-c3ccccc3Br)oc2N(C)C)cc1,-7,-1,24,6,6,32,nt,nt,nt
O=C(NCc1ccc(F)cc1)c1cc(-c2cccs2)on1,-1,8,51*,-15,9,5,69*,45,37
C=CCc1ccc(OCCCOc2ccc(C)cc2OC)c(OC)c1,-9,0,6,0,0,7,nt,nt,nt
C=C1CCN(Cc2ccccc2)S(=O)(=O)c2ccccc21,2,-7,51*,-5,0,12,66*,29,35
Cc1[nH]n(-c2ccccc2)c(=O)c1N=Nc1ccc(C(N)=O)cc1,1,-8,40,-3,39,18,nt,nt,nt
CC(=O)N(/N=C1\Sc2ccccc2C1=O)c1cccc(C)c1,-3,5,54*,-1,17,-61,64*,30,30
CSc1nsc(SCC(=O)NCc2ccc(C)cc2)n1,-3,-9,51*,-4,-9,-1,62*,44,39
O=c1cc(-c2ccccc2[N+](=O)[O-])oc2ccccc12,0,-4,35,4,54,18,nt,nt,nt
Cc1ccc(OCC(=O)N2CCCCCC2)c(C)c1,-7,12,15,20,6,-19,nt,nt,nt
O=C(c1ccc(F)cc1)n1ccc(-c2cnc(-c3ccccc3)s2)n1,-7,-7,73*,35,0,-106,57*,12,-1
CC1(C)CC(NC(=O)C2CCN(S(=O)(=O)c3ccccc3C(F)(F)F)CC2)CC(C)(C)N1,nt,1,4,-5,-2,-4,nt,nt,nt
CC12CCC(C/C1=N/O)C2(C)CBr (stereo not given),-5,2,24,7,-7,25,nt,nt,nt
O=C(NC(NC(=S)N1CCOCC1)C(Cl)(Cl)Cl)c1cccc2ccccc12 (stereo not given),-3,-8,4,-24,-14,3,nt,nt,nt
CC1(C)CC(=O)C=C(c2cccc(Cl)c2O)C1,-1,nt,71*,nt,-16,-18,65*,75*,62*
O=C(Nc1ccc2oc(-c3ccccc3)nc2c1)c1ccco1,4,3,77*,?,1,-170,17,nt,nt
CNC(=S)Nn1cnc2ccccc21,-3,3,7,0,-12,-21,nt,nt,nt
COC(=O)c1ccccc1OCC(=O)NC1CCCCC1,-4,11,77*,4,-6,-15,85*,89*,71*
O=C(N/N=C/c1ccsc1)c1cc2ccccc2o1,5,-8,72*,-24,4,4,87*,71*,75*
CN1CCc2nc3ccc(Cl)cc3c(-c3ccccc3Cl)c2C1,1,40,57*,15,5,34,57*,42,41
CCc1cc(C(=O)NC2CCCc3c2cnn3-c2cccc(C)c2C)n(C)n1 (stereo not given),99*,2,-5,91*,6,9,nt,nt,nt
COc1ccccc1-n1ccnc(SCC(=O)NC2CCCC2)c1=O,-11,-4,8,7,7,-16,nt,nt,nt
CCCS(=O)(=O)c1cn2cccc(N)c2c1S(=O)(=O)CCC,-5,5,8,6,2,23,nt,nt,nt
SMILES,Beta cell apopt,T cruzi repl,NALP3 yeast inh,Calb FLC,CSC inhib,Mdm2-MdmX inh,NALP3 yeast conf,Casp1 ASC ctr,NALP3 yeast rt
Cc1ccc(S(=O)(=O)NC(=O)Nc2ccc(N(C)C)cc2)cc1,6,57*,42,87*,-4,32,nt,nt,nt
Cc1ccc(/C=C/c2onc(C)c2S(=O)(=O)N2CCC(C(=O)N3CCCCC3)CC2)cc1,17,25,37,-3,29,44,nt,nt,nt
COC(=O)c1ccc(-c2nc3ccccc3[nH]2)cc1,11,-2,63*,-2,18,-231,38,nt,nt
COc1ccc2nc(N/C(N)=N/C(=S)Nc3cccc(C)c3)nc(C)c2c1,-6,49,11,6,29,37,nt,nt,nt
CCOC(=O)c1c(NC(=O)c2nn(CC)cc2Br)sc(C)c1C,9,14,13,11,16,7,nt,nt,nt
CC(=O)Nc1cc2nn(-c3ccccc3)nc2cc1Cl,-1,-13,21,-3,10,-266,nt,nt,nt
O=C(Nc1ccc(Nc2ccccc2)cc1)c1ccc(F)cc1,-3,0,62*,-6,45,-7,78*,59*,53*
CN1CCN(NC(=O)c2cc(-c3ccccn3)nc3ccccc23)CC1,-4,nt,-4,11,nt,-3,nt,nt,nt
O=C(Nc1ccc(NC(=O)c2cccs2)c(Cl)c1)c1cccs1,1,2,61*,1,nt,-49,84*,64*,60*
O=C(Nc1ccc(-c2cn3ccccc3n2)cc1)c1cccs1,nt,4,57*,-17,18,-29,76*,72*,62*
Cc1[nH]c2ccccc2c1C(=O)/C=C\c1ccccc1Cl,4,10,53*,13,-11,-58,-20,nt,nt
Nc1nc(-c2ccc(Cl)cc2)c(S(=O)(=O)c2ccccc2)s1,-6,10,-1,36,-5,7,nt,nt,nt
Cc1ccc(OCCn2c(=S)[nH]c3ccccc32)c(C(C)C)c1,9,21,75*,-6,101*,8,81*,56*,50
CCc1ccc(OCC(=O)NCc2ccco2)c(Br)c1,-7,5,51*,4,-4,-44,46,44,46
CC1(C)Cc2c(c(N3CCOCC3)nc3sc4c(=O)[nH]cnc4c23)CS1,8,-4,5,-1,1,6,nt,nt,nt
